Measured values taken from ChEMBL document CHEMBL4052614, “Novel 3',5'-diprenylated chalcones inhibited the proliferation of cancer cells in vitro by inducing cell apoptosis and arresting cell cycle phase” (Eur J Med Chem, 2017).
pIC50: −log10 of the molar value. Calls of active or inactive are those of the source. The calls are words filed in the database; no cut-off is given here.

Key:
MDA-MB-231 = experiment: Growth inhibition of human MDA-MB-231 cells at 5 umol/L after 48 hrs by MTT assay relative to control; format: functional; conditions: for inhibition of growth at 5 µM: MDA-MB-231, 48 h, read-out: GI
How it was run: (§1)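 Cells kept in DMEM/10% FBS at 37 °C, 5% CO2, seeded at 4×10^3–8×10^3 cells/well, 24 h attachment, then 48 h with compound at 5 µmol/L. MTT (5 mg/mL solution) added for 4 h at 37 °C, formazan taken up in DMSO, A490 read. Percent inhibition as mean ± SD of three independent experiments. Doxorubicin as positive control.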

PC-3 [1] = experiment: Growth inhibition of human PC3 cells at 5 umol/L after 48 hrs by MTT assay relative to control; format: functional; conditions: for inhibition of growth at 5 µM: PC-3, 48 h, read-out: GI; how it was run: as §1
HEL [2] = experiment: Growth inhibition of HEL cells at 5 umol/L after 48 hrs by MTT assay relative to control; format: functional; conditions: Homo sapiens; for inhibition of growth at 5 µM: read-out: GI; how it was run: as §1
K562 [3] = experiment: Growth inhibition of human K562 cells at 5 umol/L after 48 hrs by MTT assay relative to control; format: functional; conditions: for inhibition of growth at 5 µM: K562, 48 h, read-out: GI; how it was run: as §1
HEL [4] = experiment: Cell cycle arrest in HEL cells assessed as decrease in G2 phase accumulation at 5 umol/L after 48 hrs by propidium iodide staining based flow cytometric method; format: functional; conditions: Homo sapiens
How it was run: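 Cells grown in DMEM with 10% FBS and penicillin/streptomycin at 37 °C, 5% CO2, and passaged at least 3 times after thawing. Treated 48 h at 5 µmol/L, DMSO-treated controls. Harvested by trypsin, PBS-washed, fixed in ice-cold ethanol, blocked 1 h at 4 °C in 5% BSA/PBS, RNase 1 µg/mL 30 min at 37 °C, PI 20 µg/mL final. Phase percentages read from PI histograms. Mean ± SD, three independent experiments.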

HEL [5] = experiment: Induction of apoptosis in HEL cells assessed as early apoptotic cells at 10 umol/L after 48 hrs by annexin V-FITC/propidium iodide staining based flow cytometry (reference value: 4.2%); format: functional, Homo sapiens
HEL [6] = experiment: Induction of apoptosis in HEL cells assessed as necrotic cells at 5 umol/L after 48 hrs by annexin V-FITC/propidium iodide staining based flow cytometry (reference value: 0.3 to 1%); format: functional, Homo sapiens
HEL [7] = experiment: Induction of apoptosis in HEL cells assessed as viable cells at 10 umol/L after 48 hrs by annexin V-FITC/propidium iodide staining based flow cytometry (reference value: 94%); format: functional; conditions: Homo sapiens, read-out: Activity
HEL [8] = experiment: Induction of morphological changes in HEL cells assessed as formation of apoptotic bodies at 5 umol/L after 48 hrs by inverted fluorescence microscopic analysis; format: functional, cell-based; conditions: Homo sapiens
How it was run: (§2)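 Cells cultured in DMEM/10% FBS at 37 °C, 5% CO2. Exposed 48 h to 5 µmol/L compound alongside DMSO controls. Morphology (cell number, rounding, spacing, apoptotic bodies, spindle shape) observed under an inverted microscope with CCD camera.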

HEL [9] = experiment: Induction of apoptosis in HEL cells assessed as viable cells at 5 umol/L after 48 hrs by annexin V-FITC/propidium iodide staining based flow cytometry (reference value: 93.1 to 94%); format: functional; conditions: Homo sapiens, read-out: Activity
HEL [10] = experiment: Induction of morphological changes in HEL cells assessed as reduction in cell number at 5 umol/L after 48 hrs by inverted fluorescence microscopic analysis; format: functional, cell-based; conditions: Homo sapiens; how it was run: as §2
HEL [11] = experiment: Cytotoxicity against HEL cells after 48 hrs by MTT assay; format: functional, cell-based; conditions: Homo sapiens
How it was run: (§3)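 Cells kept in DMEM/10% FBS at 37 °C, 5% CO2, seeded at 4×10^3–8×10^3 cells/well and left 24 h to adhere. Exposed 48 h to a range of concentrations. MTT (5 mg/mL solution) added for 4 h at 37 °C, formazan dissolved in DMSO, absorbance read at 490 nm. IC50 derived from concentration–inhibition relation. Doxorubicin as positive control.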

HEL [12] = experiment: Induction of apoptosis in HEL cells assessed as necrotic cells at 10 umol/L after 48 hrs by annexin V-FITC/propidium iodide staining based flow cytometry (reference value: 0.3%); format: functional, Homo sapiens
HEL [13] = experiment: Induction of apoptosis in HEL cells assessed as late apoptotic cells at 5 umol/L after 48 hrs by annexin V-FITC/propidium iodide staining based flow cytometry (reference value: 1.6 to 3.3%); format: functional, Homo sapiens
HEL [14] = experiment: Induction of apoptosis in HEL cells assessed as early apoptotic cells at 5 umol/L after 48 hrs by annexin V-FITC/propidium iodide staining based flow cytometry (reference value: 2.6 to 4.2%); format: functional, Homo sapiens
HEL [15] = experiment: Induction of apoptosis in HEL cells assessed as late apoptotic cells at 10 umol/L after 48 hrs by annexin V-FITC/propidium iodide staining based flow cytometry (reference value: 1.6%); format: functional, Homo sapiens
K562 [16] = experiment: Cytotoxicity against human K562 cells after 48 hrs by MTT assay; format: functional, cell-based; conditions: K562, 48 h; how it was run: as §3
PC-3 [17] = experiment: Cytotoxicity against human PC3 cells after 48 hrs by MTT assay; format: functional, cell-based; conditions: PC-3, 48 h; how it was run: as §3

Row | SMILES | inhibition of growth at 5 µM (MDA-MB-231) | inhibition of growth at 5 µM (PC-3 [1]) | growth inhibition (GI) (HEL [2]) | inhibition of growth at 5 µM (K562 [3]) | inhibition of growth at 5 µM (HEL [2]) | growth inhibition (GI) (K562 [3]) | other results
1 | COc1ccc(/C=C/C(=O)c2cc(CC=C(C)C)c(OC)c(CC=C(C)C)c2O)cc1Br | 30.2% | 20.9% | inactive | 18.9% |  |  | 
2 | CCOc1cc(/C=C/C(=O)c2cc(CC=C(C)C)c(OC)c(CC=C(C)C)c2O)ccc1O | 33.5% | 25.6% |  | 10.2% | 12.7% |  | 
3 | COc1ccc(/C=C/C(=O)c2cc(CC=C(C)C)c(OC)c(CC=C(C)C)c2O)cc1F | 12.1% |  |  | 19.3% | 12.3% |  | growth inhibition (GI) (PC-3 [1]): inactive
4 | COCOc1ccc(/C=C/C(=O)c2cc(CC=C(C)C)c(OC)c(CC=C(C)C)c2O)cc1OC | 14% | 17.3% | inactive | 3.9% |  |  | 
5 | CCOc1cc(/C=C/C(=O)c2cc(CC=C(C)C)c(OC)c(CC=C(C)C)c2O)ccc1OC(=O)c1ccc(Cl)s1 |  | 34.3% | inactive |  |  | inactive | growth inhibition (GI) (MDA-MB-231): inactive
6 | COc1c(CC=C(C)C)cc(C(=O)/C=C/c2cccn2C)c(O)c1CC=C(C)C | 33.8% | 11.7% | inactive | 9.9% |  |  | 
7 | CCOc1cc(/C=C/C(=O)c2cc(CC=C(C)C)c(OC)c(CC=C(C)C)c2O)ccc1OC(=O)/C=C/c1ccncc1 |  | 13.5% | inactive |  |  | inactive | growth inhibition (GI) (MDA-MB-231): inactive
8 | CCOc1cc(/C=C/C(=O)c2cc(CC=C(C)C)c(OC)c(CC=C(C)C)c2O)ccc1OC(=O)c1ccco1 |  | 12.7% | inactive |  |  | inactive | growth inhibition (GI) (MDA-MB-231): inactive
9 | COc1cc(/C=C/C(=O)c2cc(CC=C(C)C)c(OC)c(CC=C(C)C)c2O)ccc1OC(=O)c1cccnc1 |  | 23% |  |  | 5.7% | inactive | growth inhibition (GI) (MDA-MB-231): inactive
10 | COc1cc(/C=C/C(=O)c2cc(CC=C(C)C)c(OC)c(CC=C(C)C)c2O)ccc1O | 19.3% | 26% |  |  | 22.2% | inactive | 
11 | CCOc1cc(/C=C/C(=O)c2cc(CC=C(C)C)c(OC)c(CC=C(C)C)c2O)ccc1OC(=O)c1cccs1 | 7.4% | 21.4% |  |  | 4% | inactive | 
12 | COc1ccc(/C=C/C(=O)c2cc(CC=C(C)C)c(OC)c(CC=C(C)C)c2O)cc1[N+](=O)[O-] | 23.4% | 21.2% |  | 23% | 85.4% |  | Activity (HEL [4]): Active; Activity (HEL [5]): 11.6%; Activity (HEL [6]): 0.8%; viability at 10 µM (HEL [7]): 30.6%; Activity (HEL [8]): inactive; viability at 5 µM (HEL [9]): 90%; Activity (HEL [10]): Active; Activity (HEL [11]): Dose-dependent effect; pIC50 (HEL [11]): 5.36; Activity (HEL [12]): 10.1%; Activity (HEL [13]): 3.9%; Activity (HEL [14]): 5.3%; Activity (HEL [15]): 47.6%
13 | COc1cc(/C=C/C(=O)c2cc(CC=C(C)C)c(OC)c(CC=C(C)C)c2O)ccc1OC(=O)c1ccc(N(C)C)cc1 | 38.5% | 36.5% | inactive | 8.1% |  |  | 
14 | COc1cc(/C=C/C(=O)c2cc(CC=C(C)C)c(OC)c(CC=C(C)C)c2O)ccc1OC(=O)Cc1cc2ccccc2[nH]1 | 28.3% | 29.9% | inactive |  |  | inactive | 
15 | COc1cccc2c1C(=O)c1c(O)c3c(c(O)c1C2=O)C[C@@](O)(C(=O)CO)C[C@@H]3O[C@H]1C[C@H](N)[C@H](O)[C@H](C)O1 [DOXORUBICIN] | 87.1% | 89.7% |  | 90.6% | 89.2% |  | pIC50 (HEL [11]): 5.67; pIC50 (K562 [16]): 5.62; pIC50 (PC-3 [17]): 5.58
16 | COc1ccc(/C=C/C(=O)c2cc(CC=C(C)C)c(OC)c(CC=C(C)C)c2O)cc1 | 14.5% | 24.6% |  | 32% | 29.5% |  | 
17 | C=CCOc1ccc(/C=C/C(=O)c2cc(CC=C(C)C)c(OC)c(CC=C(C)C)c2O)cc1OCC | 27.7% | 13.4% | inactive |  |  | inactive | 
18 | COc1ccc(/C=C/C(=O)c2cc(CC=C(C)C)c(OC)c(CC=C(C)C)c2O)cc1Cl | 26.5% | 31.8% |  | 31.9% | 11.7% |  | 
19 | COc1ccc(/C=C/C(=O)c2cc(CC=C(C)C)c(OC)c(CC=C(C)C)c2O)cc1OC | 19% | 10.6% | inactive | 7.5% |  |  | 
20 | COc1cc(/C=C/C(=O)c2cc(CC=C(C)C)c(OC)c(CC=C(C)C)c2O)ccc1OC(=O)c1ccc(C)s1 | 19.6% | 19.2% | inactive | 6.3% |  |  | 
21 | COc1cc(/C=C/C(=O)c2cc(CC=C(C)C)c(OC)c(CC=C(C)C)c2O)cc(OC)c1OC | 26.2% | 15% |  |  | 23.6% | inactive | 
22 | COc1c(CC=C(C)C)cc(C(=O)/C=C/c2ccc(N(C)C)cc2)c(O)c1CC=C(C)C | 21.5% | 11.6% | inactive |  |  | inactive | 
23 | CCOc1cc(/C=C/C(=O)c2cc(CC=C(C)C)c(OC)c(CC=C(C)C)c2O)ccc1OCOC | 29.9% | 13.1% |  |  | 6.3% | inactive | 
